The list is not random: actives were taken first. Their share in the collection is about 2.6%.
ARFGAP1 inh = inhibitors of rat ARFGAP1. Q62848. Arfgap1-stimulated ARF1 GTP hydrolysis, GDP FP detection. inhibition, % at 16.5 µM. 360,000 compounds, 0.26% hits. AID 651572;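 active means inhibition above a per-plate limit, mean inhibition of low control wells plus 3 SD, cut at about 25% in these data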;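 further: 0% = DMSO wells with enzyme and 100% = wells lacking Arfgap1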
Target sequence (Q62848 1-136 limits assumed): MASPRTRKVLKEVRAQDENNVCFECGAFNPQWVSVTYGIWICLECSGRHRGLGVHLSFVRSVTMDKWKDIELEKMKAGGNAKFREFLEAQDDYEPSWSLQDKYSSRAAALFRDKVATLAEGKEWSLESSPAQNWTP
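Material: rat Arfgap1 catalytic domain, aa 1-136; also added: human ARF1(Δ1-17)-GTP substrate; compound dosing: one concentration, 16.5 µM, DMSO 1.26%; incubation: GTP hydrolysis reaction 2 h at 25 °C; measured by: Tracer-displacement fluorescence polarization with EDTA stop, 620/688 nm; evaluation: % inhibition from polarization; repeats: one replicate per compound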
ASAP1 GAP inh = inhibitors of human ASAP1 ArfGAP activity. ASAP1-stimulated ARF1 GTP hydrolysis, GDP FP detection. inhibition, % at 16.5 µM. 360,000 compounds, 0.19% hits; in the data active means inhibition above about 25%;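 further: 0% = vehicle with enzyme and substrate and 100% = no enzyme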
Target sequence (Q9ULH1 325-724 limits assumed): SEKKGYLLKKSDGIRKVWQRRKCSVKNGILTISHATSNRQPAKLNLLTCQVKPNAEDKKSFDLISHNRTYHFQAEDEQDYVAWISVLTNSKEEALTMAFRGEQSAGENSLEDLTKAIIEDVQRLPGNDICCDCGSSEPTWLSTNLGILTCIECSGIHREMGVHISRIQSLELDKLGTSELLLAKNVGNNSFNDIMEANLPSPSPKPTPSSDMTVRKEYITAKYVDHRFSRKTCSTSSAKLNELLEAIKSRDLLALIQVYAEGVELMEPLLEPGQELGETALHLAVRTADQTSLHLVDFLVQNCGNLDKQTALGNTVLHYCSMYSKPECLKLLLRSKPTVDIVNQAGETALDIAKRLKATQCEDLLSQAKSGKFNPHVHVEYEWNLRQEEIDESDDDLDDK
esBAF inh = inhibitors of esBAF chromatin remodeling in mouse ES cells. Bmi1-luciferase knock-in reporter, 24 h; 100% = twice the neutral-well signal. reporter increase, % at 12.5 µM. 350,000 compounds, 2% hits. AID 602393; in the data active means activation above about 40%;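 further: 0% = median of the plate's neutral control wells and 100% = double that signal; a rise in the Bmi1 reporter signal indicates esBAF inhibition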
SMARCA2 activ = activators of SMARCA2 function | MG213 cells, MMTV-luciferase reporter, dexamethasone, overnight | activation, % at 9.1 µM | 370,000 compounds, 1% hits | AID 652017; in the data active means activation above about 7.8%;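 further: 0% = vehicle wells and 100% = reference activator wells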
Numbers without * were called inactive.

How did Cc1ccccc1NC(=O)OCc1ccccc1 do in these assays?
ARFGAP1 inh: 0; ASAP1 GAP inh: -4; esBAF inh: 53*; SMARCA2 activ: -1

What do the screens show for `Cc1ccc(/C=N/N=C/c2ccc(C)cc2)cc1`?
ARFGAP1 inh: 12; ASAP1 GAP inh: 5; esBAF inh: 57*; SMARCA2 activ: 6

What do the screens show for `Cc1cccc(S(=O)(=O)N2C[C@H](O)COC[C@@H]3O[C@H](CC(=O)NCc4ccncn4)CC[C@H]32)c1`?
esBAF inh: -2

What do the screens show for `Cc1ccc(-n2cc(C(=O)c3ccccc3O)cn2)cc1`?
ARFGAP1 inh: -7; ASAP1 GAP inh: 4; esBAF inh: -30; SMARCA2 activ: -4

What do the screens show for `COc1ccc(NC(=O)N(C)C[C@@H]2Oc3ccc(NC(=O)CCN4CCOCC4)cc3CC(=O)N([C@H](C)CO)C[C@@H]2C)cc1`?
esBAF inh: -7

How did Cc1ccc2nc(-c3ccc(NC(=O)CN4CCN(c5ccccn5)CC4)cc3)sc2c1 do in these assays?
ARFGAP1 inh: 3; ASAP1 GAP inh: -6; SMARCA2 activ: 7

What do the screens show for `CN(C)Cc1cc(C(C)(C)C)cc(C(C)(C)C)c1O`?
ARFGAP1 inh: -1; ASAP1 GAP inh: -8; SMARCA2 activ: -1

How did Cc1ccc(/C=N/NC(=O)c2cc(-c3ccccc3)nc3ccccc23)o1 do in these assays?
ARFGAP1 inh: -4; ASAP1 GAP inh: -8; esBAF inh: -9; SMARCA2 activ: 0

What do the screens show for `O=C(CSc1ncn[nH]1)NCc1ccc(Cl)cc1`?
ARFGAP1 inh: -10; ASAP1 GAP inh: -1; esBAF inh: -2; SMARCA2 activ: -1

Results for Nc1c(N=Nc2ccccc2F)c(=O)[nH]n1-c1ccccc1 ?
ARFGAP1 inh: 10; ASAP1 GAP inh: -5; esBAF inh: 69*; SMARCA2 activ: 1

What do the screens show for `C[C@@H]1CN([C@@H](C)CO)C(=O)c2cc(NC(=O)Nc3ccc4c(c3)OCO4)ccc2O[C@@H](C)CCCCO[C@@H]1CN(C)S(=O)(=O)c1cn(C)cn1`?
esBAF inh: 47*

How did COC(=O)/C=C/c1ccc(-n2cncn2)cc1 do in these assays?
ARFGAP1 inh: 0; ASAP1 GAP inh: 1; esBAF inh: 4; SMARCA2 activ: 7.8*

How did C[C@@H]1CCCCO[C@H](CN(C)S(=O)(=O)c2cccs2)[C@@H](C)CN([C@H](C)CO)C(=O)c2cc(NC(=O)CCCN(C)C)ccc2O1 do in these assays?
esBAF inh: -3

How did CCCC(=O)NNC(=O)c1ccoc1C do in these assays?
ARFGAP1 inh: -12; ASAP1 GAP inh: 0; SMARCA2 activ: -3

Results for CN(C)c1ccc(C(=O)/C=C/c2cccnc2)cc1 ?
ARFGAP1 inh: 14; ASAP1 GAP inh: 0; esBAF inh: 63*; SMARCA2 activ: 2

Results for Cc1ccccc1CNC(=O)Nc1cccs1 ?
ARFGAP1 inh: -3; ASAP1 GAP inh: -11; esBAF inh: 15; SMARCA2 activ: 5

How did FC(F)(F)c1ccccc1Cc1c(-c2cccc(Br)c2)nc2ccc(Cl)cn12 do in these assays?
ARFGAP1 inh: -13; ASAP1 GAP inh: -3; esBAF inh: 9; SMARCA2 activ: -1

What do the screens show for `Cc1nn(-c2ccc(Br)cc2)c(=O)c2ccccc12`?
ARFGAP1 inh: 2; ASAP1 GAP inh: -6; esBAF inh: 31; SMARCA2 activ: 7

What do the screens show for `COc1ccc(C(=O)NCCC2=CCCCC2)cc1`?
ARFGAP1 inh: 4; ASAP1 GAP inh: -4; SMARCA2 activ: 0

Results for N#CCn1nnc(-c2ccc3c(c2)OCO3)n1 ?
ARFGAP1 inh: 13; ASAP1 GAP inh: -3; esBAF inh: 8; SMARCA2 activ: -2

How did Cc1ccc(NC(=O)c2cc3ccccc3cc2O)cc1 do in these assays?
ARFGAP1 inh: 11; ASAP1 GAP inh: 2; esBAF inh: 44*; SMARCA2 activ: -3

What do the screens show for `O=C(O)c1cccc2cc(-c3ccccc3)oc(=O)c12`?
ARFGAP1 inh: 4; ASAP1 GAP inh: 7; esBAF inh: 2; SMARCA2 activ: -1

How did CSc1nsc(SCC(=O)N2CCCCC2)n1 do in these assays?
ARFGAP1 inh: 4; ASAP1 GAP inh: -3; esBAF inh: 51*; SMARCA2 activ: 3

How did Nc1c(C(=O)Nc2ccccc2)sc2nc3c(c(-c4ccco4)c12)CCC3 do in these assays?
ARFGAP1 inh: -5; ASAP1 GAP inh: -5; esBAF inh: 20; SMARCA2 activ: 3

What do the screens show for `O=C(Nc1nccs1)c1ccc(-c2ccc(F)c(Cl)c2)o1`?
ARFGAP1 inh: 6; ASAP1 GAP inh: 12; esBAF inh: 57*; SMARCA2 activ: 3

Results for C[C@@H]1CN([C@H](C)CO)C(=O)c2cc(NC(=O)Nc3cccc4ccccc34)ccc2O[C@@H]1CN(C)S(=O)(=O)c1ccc(Cl)cc1 ?
esBAF inh: 4

What do the screens show for `O=C(C[C@H]1C[C@@H]2c3cc(NC(=O)C4CCC4)ccc3O[C@@H]2[C@H](CO)O1)NCc1ccccc1F`?
esBAF inh: 2

What do the screens show for `CC(=O)N1CCN(C(=O)c2ccc(-c3cccc(C(F)(F)F)c3)o2)CC1`?
ARFGAP1 inh: -10; ASAP1 GAP inh: -8; esBAF inh: -1; SMARCA2 activ: 1

What do the screens show for `CCOC(=O)N1CCN(c2ccc(C(=O)c3ccccc3)cc2F)CC1`?
ARFGAP1 inh: 3; ASAP1 GAP inh: 4; esBAF inh: 56*; SMARCA2 activ: 2

Results for CC(C)NC(=O)Nc1ccc2c(c1)C(=O)N([C@@H](C)CO)C[C@H](C)[C@@H](CN(C)Cc1ccncc1)O2 ?
esBAF inh: 0

Results for Cn1nnnc1SCc1ccc(C(=O)Nc2ccc(Br)cc2)cc1 ?
ARFGAP1 inh: -2; ASAP1 GAP inh: 10; esBAF inh: 72*; SMARCA2 activ: 3

How did O=C(NC(=S)Nc1nc(-c2ccc([N+](=O)[O-])cc2)cs1)c1ccco1 do in these assays?
ARFGAP1 inh: -1; ASAP1 GAP inh: 10; esBAF inh: 54*; SMARCA2 activ: 3

How did O[C@@H]1C[C@H](c2ccc(Cl)cc2)N(CC2CCCCC2)C[C@H]1n1cc(C2CC2)nn1 do in these assays?
ARFGAP1 inh: 12; ASAP1 GAP inh: -2; esBAF inh: -6; SMARCA2 activ: 7.9*

What do the screens show for `COc1ccc(-c2ccc(-c3noc(-c4ccco4)n3)c(OC)n2)cc1`?
ARFGAP1 inh: 7; ASAP1 GAP inh: -4; esBAF inh: 48*; SMARCA2 activ: 1

What do the screens show for `C=CCNC(=O)/C(C#N)=C/c1ccccc1OCc1ccc(C(=O)OC)cc1`?
ARFGAP1 inh: 11; ASAP1 GAP inh: 7; SMARCA2 activ: 2

Results for O=C(c1cc(COc2cccc(C(F)(F)F)c2)on1)N1C[C@H]2CC[C@H]1C2 ?
ARFGAP1 inh: 12; ASAP1 GAP inh: 19; esBAF inh: 58*; SMARCA2 activ: 3

Results for Cc1ccc2nc(-c3ccc(NC(=S)NC(=O)CC(C)C)cc3)sc2c1 ?
ARFGAP1 inh: 2; ASAP1 GAP inh: 4; esBAF inh: 73*; SMARCA2 activ: 0

How did c1cncc(-c2noc(-c3cccc4ccccc34)n2)c1 do in these assays?
ARFGAP1 inh: -7; ASAP1 GAP inh: -11; esBAF inh: 58*; SMARCA2 activ: 0

Results for CCCNC(=O)Nc1ccc2c(c1)C(=O)N(C)[C@H]1CC[C@@H](CC(=O)NC)O[C@H]1CO2 ?
esBAF inh: -3

Source: PubChem (several laboratories)
